An excerpt weighted towards active compounds, which were near 10% of everything screened.
Diaph act CS: compounds boosting diaphorase resazurin reduction – biochemical, uHTS, resorufin fluorescence, counter-screen for diaphorase-coupled primary assays, primary screen. Diaphorase/resazurin coupled assay, 16 min; hits give high values; 1 = vehicle wells, 0 = NADH-free wells. activation factor at 20 µM. hit rate 0.005% among 190,000. AID 1229, 2008;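 active means diaphorase activity raised at least twofold by the compound at 20 µM; inactive means activation factor below 2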
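Material: Purified diaphorase enzyme from Clostridium kluyveri | Buffer or medium: 50 mM HEPES pH 7.4 with 4.542 mM MgCl2, 0.005% Tween 20 | Times: 16 min enzyme reaction, ambient temperature | Signal: Red resorufin fluorescence at 544/590 nm excitation/emission | Measure: Increased resorufin signal from activators or reducing compounds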
PMI activator: activators of human PMI, primary screen, biochemical, fluorescence intensity, near-Km mannose 6-phosphate | purified human PMI, coupled resazurin fluorescence, 20 min; hits give high values; 1 = vehicle control, 0 substrate-free wells | activation factor at 20 µM | Mannose-6-phosphate isomerase (Homo sapiens), P34949 | hit rate 0.005% among 190,000;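 active means activation factor of 2 or more at 20 µM, relative to plate controls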
Target sequence (P34949 whole entry, looked up): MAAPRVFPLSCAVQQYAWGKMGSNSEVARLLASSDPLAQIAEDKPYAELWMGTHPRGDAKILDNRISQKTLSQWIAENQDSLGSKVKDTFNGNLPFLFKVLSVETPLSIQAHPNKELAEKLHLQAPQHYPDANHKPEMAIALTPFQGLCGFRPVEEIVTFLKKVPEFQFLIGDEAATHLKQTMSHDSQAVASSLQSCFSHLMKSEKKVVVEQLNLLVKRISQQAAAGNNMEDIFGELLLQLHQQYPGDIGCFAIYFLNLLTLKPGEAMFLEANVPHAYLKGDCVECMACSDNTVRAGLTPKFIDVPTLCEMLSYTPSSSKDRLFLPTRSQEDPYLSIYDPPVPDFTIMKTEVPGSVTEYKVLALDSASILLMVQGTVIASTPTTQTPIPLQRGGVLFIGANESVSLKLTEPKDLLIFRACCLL
WT yeast gro inh: growth inhibition of WT strain, primary screen, mitochondrial fusion inhibitor project, WT and mutant strains, chemical genetic; mitochondrial fusion phenotypic screen; inhibition, % at 10 µM; hit rate 2.1% among 190,000; AID 1362, 2008; in the data active means inhibition above about 58%; tested in S. cerevisiae
L major viab: Leishmania major promastigote growth inhibition, primary screen; inhibition, % at 10 µM; Leishmania major promastigotes, resazurin fluorescence viability; hit rate 9% among 200,000; in the data active means inhibition above about 50%;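 further: promastigotes grown with compound for 44 hours at 28 °C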
PMI act hi M6P: human PMI activators, high substrate, primary screen, biochemical, fluorescence intensity, near-saturating mannose 6-phosphate; Mannose-6-phosphate isomerase (Homo sapiens), P34949; coupled PMI enzyme assay, resazurin fluorescence, 20 min; hits give high values; 1 = untreated enzyme, 0 = substrate-free blank; activation factor at 20 µM; hit rate 0.34% among 190,000; AID 1216, 2008;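 active means activation factor of 2 or more at 20 µM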
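Test system: human phosphomannose isomerase with PGI, G6PDH, diaphorase coupling enzymes / Doses: 20 µM compound, 1% DMSO / Times: enzyme reaction with compound 20 min at room temperature / Measured by: Diaphorase-driven resazurin-to-resorufin fluorescence, excitation 544, emission 590 nm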
L major 1uM: Leishmania major promastigote growth inhibition, confirmation, 1 µM repeat of primary hits; shares compounds with L major viab; L. major promastigote growth, resazurin fluorescence, 48 h; inhibition, % at 1 µM; hit rate 13% among 1,100;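 active means inhibition above about 50% in both repeat tests, limit read from the data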
Numbers without * were called inactive; · = no result shown.

SMILES	Diaph act CS	PMI activator	WT yeast gro inh	L major viab	PMI act hi M6P	L major 1uM
COc1ccc(NC(=O)c2sccc2SCc2cccc(C(F)(F)F)c2)cc1	0.8	0.8	7	100*	0.9	-4
CC(C)C[C@H](NC(=O)OC(C)(C)C)C(=O)N/N=C/C1=Cc2ccccc2OC1C (stereo not given in full)	0.7	0.8	34	98*	0.9	-4
CSc1nc(C)c2c(c1C#N)CCCC2	1	0.9	2	62*	1	16
C=CCOc1nc(N2CCCC2)nc(N2CCCC2)n1	0.8	0.8	24	96*	0.8	-9
c1ccc(-c2nc3nonc3nc2-c2ccccc2)cc1	0.9	1.5	47	84*	1.3	-17
CNc1ccccc1C(C)(C)c1cc(-c2cccc(Br)c2)no1	0.9	1.1	73*	99*	0.9	88*
Cc1ccc(C2=CSC3=NNC4(CCCCC4)NN23)cc1	0.9	1	20	55*	1	-12
COC(=O)c1ccccc1N1CCS(=O)(=O)CC1	1	1	9	-7	1	·
COc1ccc(-n2nnnc2S(=O)(=O)CC(=O)N2CCCCC2)cc1	0.8	0.9	-4	93*	0.8	19
Cc1ccccc1CSCC(=O)Nc1c(C)n(C)n(-c2ccccc2)c1=O	0.8	1	13	-4	1	·
CN1CCN(c2nc(-c3cccnc3)nc3scc(-c4ccccc4)c23)CC1	1	1	15	46	1	·
COc1ccc(Cl)cc1NC(=O)CN(C)CC(=O)Nc1ccc(C)cc1Br	0.8	0.7	46	13	0.9	·
CN(C)S(=O)(=O)c1cccc(N=c2scc(-c3ccc4c(c3)NC(=O)CO4)n2CC2CCCO2)c1 (stereo not given)	0.7	0.9	9	96*	1	-13
O=C(NCc1ccccc1)Nc1cccn(Cc2ccccc2)c1=O	0.9	0.8	9	9	0.9	·
CCOc1ccc(Oc2ccc(C(F)(F)F)cc2N)cc1	0.8	0.9	38	51*	0.9	-10
COC(=O)c1cc2ccsc2n1Cc1nc(-c2ccc(OC)cc2)oc1C	0.8	0.8	35	100*	0.9	93*
COc1cc(CNCC(C)C)cc(Br)c1OCC(=O)Nc1ccccc1	0.9	1	6	100*	1.1	45
c1ccc2c(c1)OC(CCCN1CCCCC1)c1ccccc1S2 (stereo not given)	1	1.1	56	100*	1.1	95*
Cc1ccc(/C=C(\NC(=O)c2ccccc2)C(=O)OCc2ccccc2)cc1	0.9	0.9	26	63*	1	-2
CCn1c2ccccc2c2cc(NS(=O)(=O)c3ccccc3C)ccc21	1	0.9	-6	5	0.9	·
COc1ccc(-c2cc3nc(-c4ccccc4)cc(N4CCC5(CC4)OCCO5)n3n2)cc1	0.7	1	-2	80*	1	7
CCOC(=O)c1nc2cc3n(c(C)c-2c1C)C(C)C(C)=C3C (stereo not given)	1	1.1	-1	67*	0.8	-12
CCCn1c(SCC(=O)NCc2ccccc2)nnc1-c1ccncc1	1.1	1.1	-5	-7	1.1	·
CCC(c1nnnn1CCOC)N(Cc1cc2c(C)cc(C)cc2[nH]c1=O)CC1CCCO1 (stereo not given)	0.9	1	1	-2	1	·
CCc1ccc(N(C(=O)Cn2nnc(-c3ccccc3)n2)C(C(=O)NC2CCCCC2)c2ccccn2)cc1 (stereo not given)	0.9	0.8	36	23	0.9	·
SMILES	Diaph act CS	PMI activator	WT yeast gro inh	L major viab	PMI act hi M6P	L major 1uM
COc1ccc(CC/C(C)=N\NC(N)=O)cc1	1	1	-1	-6	1	·
CCN(CC)CCC(=O)NN	1.1	1	0	-6	0.9	·
CCOC(=O)c1c(C)[nH]c(N=Nc2ccccc2C)c1C	0.7	0.8	77*	72*	0.9	-6
CCOC(=O)c1ccc(NC(=O)CN(C)S(=O)(=O)c2ccc(Br)s2)cc1	0.8	0.9	4	0	0.9	·
COCCNC(=O)C1=C(N)C(C(=O)Nc2ccc(C)c(S(=O)(=O)N3CCCCC3)c2)SC1=Nc1ccc(C)cc1C (stereo not given)	0.8	1	0	-9	1.1	·
Nc1nc(CN2CCN(c3ccccc3F)CC2)nc(N2CCCc3ccccc32)n1	1	1	33	4	1	·
CN1C2CCC1/C(=C\c1ccccc1F)C(=O)/C2=C/c1ccccc1F	0.8	0.9	-16	26	1	·
CCS(=O)(=O)c1nnnn1-c1ccccc1S(C)(=O)=O	1	0.9	11	54*	1	0
ClCc1nnc(-c2ccccc2)o1	1	1	-1	101*	1	5
CCCCCCCSc1nsc(N)n1	0.8	0.9	66*	69*	0.9	-12
COc1ccc(C(=O)CSc2nnc(NC(=O)C3CC(=O)N(c4ccccc4)C3)s2)cc1 (stereo not given)	0.8	1	2	-6	1	·
Cc1nc2ccc(Cl)cc2c(-c2ccccc2F)c1CC(=O)O	1	1.2	-8	62*	1.3	-13
COCCCNC(=S)N1CCN(C(=O)C(=O)Nc2ccc(C(=O)OC)cc2)CC1	0.9	1	-4	30	1.1	·
O=C(NCCC(c1ccccc1)c1ccccc1)c1ccc(Br)o1	0.8	0.9	35	59*	0.9	-2
CCOC(=O)C1=Nc2ccccc2C1=[N+]=[N-]	0.7	1.1	71	79*	1.4	46
CCOc1ccc(N(CC(=O)NCc2ccccc2)S(=O)(=O)c2c(C)noc2C)cc1	0.8	1.1	11	1	1	·
N#C/C(=C\c1cn(CCOc2ccccc2)c2ccccc12)C(=O)NCc1cccs1	0.9	0.8	2	55*	0.9	-13
COCCNC(=O)C(c1ccc(C)o1)N(C(=O)C(=O)NC1CCCCC1)c1ccc(F)cc1 (stereo not given)	·	·	-2	2	·	·
CCCS(=O)(=O)Nc1ccc2cn[nH]c2c1	0.9	1	-1	7	0.9	·
COc1ccccc1/C=N/NC(=O)c1[nH]c(C)c(C(=O)N/N=C/c2ccccc2OC)c1C	1	1	11	-3	1.1	·
COc1ccc(CNC(=O)C2CCCN2)cc1OC (stereo not given)	0.9	0.9	4	-6	1	·

Screening data (PubChem)
